In ChEMBL document CHEMBL3867438, “Cytotoxic Tirucallane and Apotirucallane Triterpenoids from the Stems of Picrasma quassioides” (J Nat Prod, 2016):

How the values were obtained:
Type in all cases: functional, cell-based
[1] = Cytotoxicity against human MCF7 cells assessed as inhibition of cell proliferation after 48 hrs by MTT assay; conditions: MCF7, 48 h
Summary of the method: (§1)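 Cells grown in DMEM with 10% FBS, 100 U/mL penicillin, 100 μg/mL streptomycin, 37 °C, 5% CO2. Seeded 5 × 10^3 cells/well, 12 h, then exposed to compounds for 48 h. MTT (5 mg/mL stock) added for 4 h at 37 °C, formazan dissolved in DMSO, absorbance read at 570 nm. IC50 relative to untreated control. Triplicate, repeated twice; cis-platinum as positive control.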

[2] = Cytotoxicity against human A549 cells assessed as inhibition of cell proliferation after 48 hrs by MTT assay; conditions: A549, 48 h; summary of the method: as §1
[3] = Cytotoxicity against human MKN28 cells assessed as inhibition of cell proliferation after 48 hrs by MTT assay; conditions: MKN-28, 48 h; summary of the method: as §1

Compound	IC50 [1]	IC50 [2]	IC50 [3]
CCO[C@H]1O[C@H](C(C)(C)O)[C@@H](O)C[C@H]1[C@@H]1CC[C@]2(C)C3=CC(=O)[C@H]4C(C)(C)C(=O)CC[C@]4(C)[C@H]3CC[C@@]12C	> 10 µM	> 10 µM	8.2 µM
CC(C)(O)[C@H]1OC[C@H]([C@H]2CC[C@]3(C)C4=CC[C@H]5C(C)(C)C(=O)CC[C@]5(C)[C@H]4CC[C@@]23C)C[C@H]1O	9.9 µM	7 µM	6.7 µM
CCO[C@@H]1O[C@@H]([C@H](O)C(C)(C)O)C[C@H]1[C@@H]1CC[C@]2(C)C3=CC[C@H]4C(C)(C)C(=O)CC[C@]4(C)[C@H]3CC[C@@]12C	> 10 µM	> 10 µM	> 10 µM
CCO[C@@H]1O[C@H]([C@@H](O)C(C)(C)O)C[C@H]1[C@@H]1CC[C@]2(C)C3=CC[C@H]4C(C)(C)[C@@H](O)CC[C@]4(C)C3=CC[C@@]12C	> 10 µM	> 10 µM	9.1 µM
CO[C@H]1O[C@@H](C=C(C)C)C[C@H]1[C@@H]1CC[C@]2(C)C3=CC[C@H]4C(C)(C)[C@@H](O)CC[C@]4(C)[C@H]3CC[C@@]12C	> 10 µM	> 10 µM	> 10 µM
COC(=O)[C@@H](CCC=C(C)C)[C@@H]1CC[C@]2(C)C3=CC[C@@H]4[C@](C)(CCC(=O)[C@]4(C)CO)[C@H]3CC[C@@]12C	> 10 µM	> 10 µM	8.3 µM
CCO[C@H]1O[C@@H]([C@H](O)C(C)(C)O)C[C@H]1[C@@H]1CC[C@]2(C)C3=CC[C@H]4C(C)(C)C(=O)CC[C@]4(C)[C@H]3CC[C@@]12C	> 10 µM	> 10 µM	> 10 µM
CCO[C@H]1O[C@@H]([C@H](O)C(C)(C)O)C[C@H]1[C@@H]1CC[C@]2(C)C3=CC=C4C(C)(C)C(=O)CC[C@]4(C)C3=CC[C@@]12C	> 10 µM	> 10 µM	> 10 µM
CO[C@@H]1O[C@H](C=C(C)C)C[C@H]1[C@@H]1CC[C@]2(C)C3=CC[C@H]4C(C)(C)[C@@H](O)CC[C@]4(C)[C@H]3CC[C@@]12C	> 10 µM	> 10 µM	9.8 µM
CC(C)=CCC[C@H](C(=O)O)[C@@H]1CC[C@]2(C)C3=CC[C@@H]4[C@](C)(CC[C@H](O)[C@]4(C)CO)[C@H]3CC[C@@]12C	> 10 µM	> 10 µM	9.1 µM
CO[C@H]1O[C@H](C=C(C)C)C[C@H]1[C@@H]1CC[C@]2(C)C3=CC[C@H]4C(C)(C)[C@@H](O)CC[C@]4(C)[C@H]3CC[C@@]12C	> 10 µM	> 10 µM	8.8 µM
CC(C)(O)[C@@H]1[C@@H](O)[C@H]([C@@H]2CC=C3[C@]4(C)[C@H](O)C[C@H]5C(C)(C)[C@H](O)CC[C@]5(C)[C@H]4CC[C@]32C)C[C@H]1O	> 10 µM	> 10 µM	> 10 µM
CCO[C@H]1O[C@H](C=C(C)C)C[C@H]1[C@@H]1CC[C@]2(C)C3=CC[C@H]4C(C)(C)[C@@H](O)CC[C@]4(C)[C@H]3CC[C@@]12C	> 10 µM	> 10 µM	> 10 µM
C[C@@H](C[C@@H](O)[C@H](O)C(C)(C)O)[C@@H]1CC=C2[C@]3(C)[C@H](O)C[C@H]4C(C)(C)C(=O)CC[C@]4(C)[C@H]3CC[C@]21C	> 10 µM	> 10 µM	> 10 µM
C[C@@H](C[C@@H](O)[C@@H](O)C(C)(C)O)[C@@H]1CC[C@]2(C)C3=CC[C@H]4C(C)(C)C(=O)CC[C@]4(C)[C@H]3CC[C@@]12C	8.5 µM	8 µM	6.9 µM
C[C@@H](CC[C@H](O)C(C)(C)O)[C@@H]1CC[C@]2(C)C3=CC[C@H]4C(C)(C)C(=O)CC[C@]4(C)[C@H]3CC[C@@]12C	> 10 µM	> 10 µM	9.1 µM
C[C@@H](C[C@@H](O)[C@H](O)C(C)(C)O)[C@@H]1CC[C@]2(C)C3=CC(=O)[C@H]4C(C)(C)[C@@H](O)CC[C@]4(C)[C@H]3CC[C@@]12C	> 10 µM	> 10 µM	> 10 µM
C[C@@H](C[C@@H](O)[C@H](O)C(C)(C)O)[C@@H]1CC[C@]2(C)C3=C(C(=O)C[C@@]12C)[C@@]1(C)CCC(=O)C(C)(C)[C@@H]1CC3=O	> 10 µM	> 10 µM	> 10 µM
CC1(C)OC[C@H]([C@@H]2CC[C@]3(C)C4=CC[C@H]5C(C)(C)[C@H](O)CC[C@]5(C)[C@H]4CC[C@@]23C)C[C@@H](O)[C@@H]1O	> 10 µM	> 10 µM	> 10 µM
CCO[C@H]1O[C@H](C(C)(C)O)[C@@H](O)C[C@H]1[C@@H]1CC[C@]2(C)C3=CC[C@H]4C(C)(C)C(=O)CC[C@]4(C)[C@H]3CC[C@@]12C	> 10 µM	> 10 µM	> 10 µM
CCO[C@@H]1O[C@@H](C=C(C)C)C[C@H]1[C@@H]1CC[C@]2(C)C3=CC[C@H]4C(C)(C)[C@@H](O)CC[C@]4(C)[C@H]3CC[C@@]12C	> 10 µM	8.3 µM	7.9 µM
CC(C)(O)[C@H]1OC[C@H]([C@@H]2CC[C@]3(C)C4=CC[C@H]5C(C)(C)C(=O)CC[C@]5(C)[C@H]4CC[C@@]23C)C[C@H]1O	> 10 µM	> 10 µM	> 10 µM
COC1OC(C=C(C)C)C[C@H]1[C@@H]1CC[C@]2(C)C3=CC[C@H]4C(C)(C)[C@H](O)CC[C@]4(C)[C@H]3CC[C@@]12C (some centres undefined)	> 10 µM	> 10 µM	> 10 µM
CO[C@@H]1O[C@H](C=C(C)C)C[C@H]1[C@@H]1CC[C@]2(C)C3=CC[C@H]4C(C)(C)[C@H](O)CC[C@]4(C)[C@H]3CC[C@@]12C	> 10 µM	> 10 µM	> 10 µM
CCCCCC(=O)O[C@@H]1C[C@]2(C)C(=CC[C@H]2[C@]2(O)C[C@@H]([C@@H](O)C(C)(C)O)O[C@H]2OC)[C@]2(C)[C@H](O)C[C@H]3C(C)(C)C(=O)C=C[C@]3(C)[C@@H]12	> 10 µM	> 10 µM	> 10 µM
CCO[C@H]1O[C@@H]([C@H](O)C(C)(C)O)C[C@H]1[C@@H]1CC[C@]2(C)C3=CC[C@H]4C(C)(C)C(=O)CC[C@]4(C)C3=CC[C@@]12C	> 10 µM	> 10 µM	8.3 µM
CCOC(=O)CC[C@]1(C)[C@H]2CC[C@@]3(C)[C@H]([C@@H](C)CC/C=C(\C)CO)CC[C@]3(C)C2=CC[C@H]1C(C)(C)O	> 10 µM	> 10 µM	> 10 µM
C[C@@H](C[C@@H](O)[C@H](O)C(C)(C)O)[C@@H]1CC=C2[C@]3(C)[C@H](O)[C@@H](O)[C@H]4C(C)(C)C(=O)CC[C@]4(C)[C@H]3CC[C@]21C	> 10 µM	> 10 µM	> 10 µM
